Assay results pooled from the literature.
Compare with care: the assays were run in different laboratories.
Read-out: microbial growth

Structure (SMILES) | organism | method | strain | time | setting | MIC
O=c1[nH]c(NCc2ccc(Cl)c(Cl)c2)nc2ncn(CCCCCN3CCOCC3)c12 | Bifidobacterium | agar dilution |  | 48 h |  | > 32 µg/mL
CCCCCCC/C=C/C(=O)N1C(=O)/C(=C(/C)O)C(=O)C1CO (stereo not drawn) | Stenotrophomonas maltophilia |  | ATCC13637 |  |  | > 200 µg/mL
C[C@@H](O)[C@H]1C(=O)N2C(C(=O)O)=C(S[C@@H]3CN[C@H](C(=O)N(C)C)C3)[C@H](C)[C@H]12 | Stenotrophomonas maltophilia | broth dilution |  |  | clinical isolate | > 64 µg/mL
CN[C@H](CC(C)C)C(=O)N[C@H]1C(=O)N[C@@H](CC(N)=O)C(=O)N[C@H]2C(=O)N[C@H]3C(=O)N[C@H](C(=O)N[C@H](C(=O)O)c4cc(O)cc(O)c4-c4cc3ccc4O)[C@H](O)c3ccc(c(Cl)c3)Oc3cc2cc(c3O[C@@H]2O[C@H](CO)[C@@H](O)[C@H](O)[C@H]2O[C@H]2C[C@](C)(N)[C@H](O)[C@H](C)O2)Oc2ccc(cc2Cl)[C@H]1O | Streptococcus mutans | broth dilution | ATCC25175 |  |  | 0.98 µg/mL
CC(C)Oc1c(NC(=O)c2ccc(NC(=O)[C@H](CC(N)=O)NC(=O)c3ccc(NC(=O)c4ccc(C#N)s4)cc3)cc2)ccc(C(=O)Nc2ccc(C(=O)O)cc2)c1O | Klebsiella aerogenes |  | DSM30053 |  |  | 0.25 µg/mL
O=C1NC(=S)S/C1=C\c1ccc(-c2ccc(N(c3ccccc3)c3ccccc3)cc2)cc1 | Streptococcus pyogenes | broth dilution | ATCC19615 |  |  | 1000 µg/mL
CNC(=O)c1cc(Oc2ccc(NC(=O)Nc3ccc(Cl)c(C(F)(F)F)c3)cc2)ccn1 | Klebsiella aerogenes |  | DSM30053 |  |  | > 100 µM
O=C1NC(=S)N/C1=C\c1c2ccccc2c(-c2ccc(N(c3ccccc3)c3ccccc3)cc2)c2ccccc12 | Streptococcus pyogenes | broth dilution | ATCC19615 |  |  | > 1000 µg/mL
CCCCCCC/C=C/C(=O)N1C(=O)/C(=C(\O)CCCC)C(=O)C1CC(C)C (stereo not drawn) | Stenotrophomonas maltophilia |  | ATCC13637 |  |  | > 200 µg/mL
O=c1[nH]c(NCc2ccc(Cl)c(Cl)c2)nc2ncn(CCN3CCOCC3)c12 | Bifidobacterium | agar dilution |  | 48 h |  | > 32 µg/mL
CC(C)Oc1c(NC(=O)c2ccc(NC(=O)[C@H](CC(N)=O)NC(=O)c3ccc(NC(=O)c4ccc(C#N)cn4)cc3)cc2)ccc(C(=O)Nc2ccc(C(=O)O)cc2)c1O | Klebsiella aerogenes |  | DSM30053 |  |  | 0.25 µg/mL
O=C1NC(=S)S/C1=C\c1ccc(-c2ccc(N(c3ccccc3)c3ccccc3)cc2)c2ccccc12 | Streptococcus pyogenes | broth dilution | ATCC19615 |  |  | 1000 µg/mL
CCCCCCC/C=C/C(=O)N1C(=O)/C(=C(\O)c2ccc(O)cc2)C(=O)C1CC(C)C (stereo not drawn) | Stenotrophomonas maltophilia |  | ATCC13637 |  |  | 200 µg/mL
O=C1NC(=S)S/C1=C\c1c2ccccc2c(-c2ccc(N(c3ccccc3)c3ccccc3)cc2)c2ccccc12 | Streptococcus pyogenes | broth dilution | ATCC19615 |  |  | > 1000 µg/mL
CCCCCCC/C=C/C(=O)N1C(=O)/C(=C(/C)O)C(=O)C1CCCCN (stereo not drawn) | Stenotrophomonas maltophilia |  | ATCC13637 |  |  | > 200 µg/mL
